Reference: ChEMBL document CHEMBL4406918, “Inhibitory Effects of Multivalent Polypeptides on the Proliferation and Metastasis of Breast Cancer Cells” (ACS Med Chem Lett, 2019)
The source made the active and inactive calls. The calls are words filed in the database; no cut-off is given here.

How the values were obtained:
[1] = Toxicity in BALB/c mouse xenografted with mouse 4T1 cells assessed as change in serum creatinine level at 10 mg/kg administered intratumorally and measured after 24 days; assay type: organism-based; conditions: in vivo, other, 576 h
[2] = Toxicity in BALB/c mouse xenografted with mouse 4T1 cells assessed as change in blood urea nitrogen level at 10 mg/kg administered intratumorally and measured after 24 days; assay type: organism-based; conditions: in vivo, other, 576 h
4T1 [3] = assay: Antitumour activity against mouse 4T1 cells xenografted in BALB/c mouse assessed as increase in damage of tumor tissue at 10 mg/kg administered intratumorally and measured after 24 days by H and E staining based inverted optical microscopic method; assay type: functional, organism-based
How it was run: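 Tumours from 4T1-bearing BALB/c mice given 6 doses of 10 mg/kg (saline control) were sectioned and stained with H&E, plus CD31, Ki-67 and TUNEL.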

[4] = Stability in fetal bovine serum assessed as parent compound remaining measured after 12 hrs by RP-HPLC analysis; assay type: ADME, cell-free, Bos taurus; conditions: cattle, read-out: Stability
How it was run: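 Peptides incubated in serum, and the fraction of intact YSL was measured over time up to 12 h, including a 4 h point.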

4T1 [5] = assay: Antiproliferative activity against mouse 4T1 cells assessed as cell death at 0.2 mM incubated for 24 hrs by MTT assay relative to control; assay type: functional
How it was run: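 Mouse 4T1 breast cancer cells exposed for 24 h (doses include 0.1 and 0.2 mM), then read by MTT for viability or cell death. Mean ± SD, n = 6.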

Erythrocyte = assay: Hemolytic activity in BALB/c mouse RBC at 3.2 mM incubated for 2 hrs by UV-Vis spectrophotometric analysis; assay type: ADME, cell-based; conditions: 3200 µM
How it was run: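 Hemolysis assay on red blood cells with dendrimers up to 3.2 mM. Result is expressed as hemolysis rate, with under 5% taken as acceptable.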

4T1 [6] = assay: Induction of cell death in mouse 4T1 cells incubated for 24 hrs by PI staining based inverted microscopic method; assay type: functional
How it was run: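 Live–dead staining of 4T1 cells after 24 h exposure to 0.4 mM, read by PI staining. A 0.8 mM level was also examined.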

4T1 [7] = assay: Induction of cell cycle arrest in mouse 4T1 cells assessed as accumulation at S phase at 0.4 mM incubated for 24 hrs by PI staining based flow cytometric analysis (Rvb =42.35%); assay type: functional
4T1 [8] = assay: Induction of cell cycle arrest in mouse 4T1 cells assessed as accumulation at G2/M phase at 0.4 mM incubated for 24 hrs by PI staining based flow cytometric analysis (reference value: 19.82%); assay type: functional
4T1 [9] = assay: Induction of apoptosis in mouse 4T1 cells assessed as early apoptotic cells at 0.4 mM incubated for 24 hrs by Annexin V-FITC/PI based FACS analysis (reference value: 0.76%); assay type: functional
4T1 [10] = assay: Inhibition of cell migration in mouse 4T1 cells assessed as wound closure rate at 0.2 mM measured up to 36 hrs by inverted optical microscopic method based wound healing assay (reference value: 82%); assay type: functional; parameters: scale not given: the % may be the effect or the level left
4T1 [11] = assay: Inhibition of cell migration in mouse 4T1 cells assessed as migration frequency at 0.2 mM incubated for 24 hrs by crystal violet staining based transwell assay relative to control; assay type: functional; parameters: scale not given: the % may be the effect or the level left
How it was run: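 4T1 cells, Transwell migration with 24 h exposure to 0.2 mM. Migration rate comes from counting cells on the bottom of the porous membrane. Mean ± SD, n = 3.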

4T1 [12] = assay: Potency index, ratio of test compound effect to YSL effect for inhibition of cell migration in mouse 4T1 cells; assay type: functional
4T1 [13] = assay: Inhibition of metastasis in mouse 4T1 cells assessed as formation of pseudopods at 0.2 mM incubated for 24 hrs by SEM analysis; assay type: functional, cell-based
How it was run: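 4T1 cells treated 24 h, then imaged by scanning electron microscopy for pseudopod formation. Dendrimers were tested at 0.2 mM and the reference at 10–5 mM.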

4T1 [14] = assay: Inhibition of metastasis in mouse 4T1 cells assessed as disruption in F-actin arrangement at 0.2 mM incubated for 24 hrs by Hoechst 33342 staining based confocal laser scanning microscopic method; assay type: functional, cell-based
How it was run: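 After 24 h at 0.2 mM, 4T1 cells were stained for F-actin with Alexa Fluor 488 phalloidin and for nuclei with Hoechst 33342, then imaged by fluorescence for cytoskeletal arrangement and cell morphology.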

4T1 [15] = assay: Inhibition of metastasis in mouse 4T1 cells assessed as cell shrinkage at 0.2 mM incubated for 24 hrs by Hoechst 33342 staining based confocal laser scanning microscopic method; assay type: functional
How it was run: (§1)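 After 24 h treatment, 4T1 cells were stained with Alexa Fluor 488 phalloidin for F-actin and Hoechst 33342 for nuclei, then imaged by fluorescence microscopy to assess cytoskeleton and cell morphology.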

4T1 [16] = assay: Inhibition of metastasis in mouse 4T1 cells assessed as shortening in actin filaments at 0.2 mM incubated for 24 hrs by Hoechst 33342 staining based confocal laser scanning microscopic method; assay type: functional, cell-based; how it was run: as §1
4T1 [17] = assay: Antitumour activity against mouse 4T1 cells xenografted in BALB/c mouse assessed as inhibition in tumor growth at 10 mg/kg administered intratumorally and measured every 3 days for 24 days; assay type: functional, organism-based
How it was run: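 BALB/c mice bearing subcutaneous 4T1 tumours received 6 doses of 10 mg/kg, with equal YSL-monomer molar amounts across compounds and saline as control. Tumour volume growth curves and body weights were tracked. Mean ± SD, n = 5.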

4T1 [18] = assay: Antitumour activity against mouse 4T1 cells xenografted in BALB/c mouse assessed as increase in cytotoxic tumor cell death at 10 mg/kg administered intratumorally and measured after 24 days by H and E staining based inverted optical microscopic method; assay type: functional, organism-based
How it was run: (§2)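 BALB/c mice bearing subcutaneous 4T1 tumours received 6 doses at 10 mg/kg body weight, matched for YSL monomer molar amount, with saline as control. Tumour sections were stained for H&E, CD31, Ki-67 and TUNEL. n = 5.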

4T1 [19] = assay: Antitumour activity against mouse 4T1 cells xenografted in BALB/c mouse assessed as […] at 10 mg/kg administered intratumorally and measured after 24 days by H and E staining based inverted optical microscopic method; assay type: functional, organism-based; how it was run: as §2
4T1 [20] = assay: Antitumour activity against mouse 4T1 cells xenografted in BALB/c mouse assessed as reduction in number of Ki67 positive tumor cells at 10 mg/kg administered intratumorally and measured after 24 days by H and E staining based inverted optical microscopic method; assay type: functional, organism-based; how it was run: as §2
[21] = Toxicity in BALB/c mouse xenografted with mouse 4T1 cells assessed as induction of morphological lesions in liver at 10 mg/kg administered intratumorally and measured after 24 days by H and E staining based inverted optical microscopic method; assay type: organism-based; conditions: in vivo, other, 576 h
[22] = Toxicity in BALB/c mouse xenografted with mouse 4T1 cells assessed as induction of morphological lesions in heart at 10 mg/kg administered intratumorally and measured after 24 days by H and E staining based inverted optical microscopic method; assay type: organism-based; conditions: in vivo, other, 576 h
[23] = Toxicity in BALB/c mouse xenografted with mouse 4T1 cells assessed as induction of morphological lesions in spleen at 10 mg/kg administered intratumorally and measured after 24 days by H and E staining based inverted optical microscopic method; assay type: organism-based; conditions: in vivo, other, 576 h
[24] = Toxicity in BALB/c mouse xenografted with mouse 4T1 cells assessed as induction of morphological lesions in kidney at 10 mg/kg administered intratumorally and measured after 24 days by H and E staining based inverted optical microscopic method; assay type: organism-based; conditions: in vivo, other, 576 h
[25] = target: Matrix metalloproteinase-9 (Mus musculus) (UniProt P41245); assay: Residual MMP9 activity in mouse 4T1 cells at 0.2 mM incubated for 24 hrs by coomassie brilliant blue staining based gelatin zymography assay relative to control
Sequence of Matrix metalloproteinase-9 (Mus musculus) (P41245 whole entry): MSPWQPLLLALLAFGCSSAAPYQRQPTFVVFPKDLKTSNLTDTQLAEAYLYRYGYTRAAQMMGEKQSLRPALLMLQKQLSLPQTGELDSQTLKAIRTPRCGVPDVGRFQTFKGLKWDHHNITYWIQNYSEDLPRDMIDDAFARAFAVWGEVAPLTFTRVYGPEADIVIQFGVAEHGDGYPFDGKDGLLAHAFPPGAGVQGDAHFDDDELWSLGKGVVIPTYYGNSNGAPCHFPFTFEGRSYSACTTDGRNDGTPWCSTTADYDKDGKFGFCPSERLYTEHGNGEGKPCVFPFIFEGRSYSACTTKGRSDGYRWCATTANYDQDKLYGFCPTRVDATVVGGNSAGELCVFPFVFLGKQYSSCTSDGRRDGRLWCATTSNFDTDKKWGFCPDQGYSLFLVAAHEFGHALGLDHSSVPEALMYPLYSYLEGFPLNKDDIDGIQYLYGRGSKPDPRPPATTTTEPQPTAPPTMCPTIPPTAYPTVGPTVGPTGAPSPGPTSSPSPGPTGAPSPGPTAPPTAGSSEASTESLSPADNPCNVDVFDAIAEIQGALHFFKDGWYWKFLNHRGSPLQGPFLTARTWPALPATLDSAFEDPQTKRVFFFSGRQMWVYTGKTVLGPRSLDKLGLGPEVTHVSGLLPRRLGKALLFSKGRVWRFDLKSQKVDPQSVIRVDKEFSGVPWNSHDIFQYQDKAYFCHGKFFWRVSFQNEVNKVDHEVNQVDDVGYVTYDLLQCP

COC(=O)[C@H](CCCCNC(=O)[C@H](CCCCNC(=O)[C@H](CCCCNC(=O)[C@H](CC(C)C)NC(=O)[C@H](CO)NC(=O)[C@@H](N)Cc1ccc(O)cc1)NC(=O)[C@H](CC(C)C)NC(=O)[C@H](CO)NC(=O)[C@@H](N)Cc1ccc(O)cc1)NC(=O)[C@H](CCCCNC(=O)[C@H](CC(C)C)NC(=O)[C@H](CO)NC(=O)[C@@H](N)Cc1ccc(O)cc1)NC(=O)[C@H](CC(C)C)NC(=O)[C@H](CO)NC(=O)[C@@H](N)Cc1ccc(O)cc1)NC(=O)[C@H](CCCCNC(=O)[C@H](CCCCNC(=O)[C@H](CC(C)C)NC(=O)[C@H](CO)NC(=O)[C@@H](N)Cc1ccc(O)cc1)NC(=O)[C@H](CC(C)C)NC(=O)[C@H](CO)NC(=O)[C@@H](N)Cc1ccc(O)cc1)NC(=O)[C@H](CCCCNC(=O)[C@H](CC(C)C)NC(=O)[C@H](CO)NC(=O)[C@@H](N)Cc1ccc(O)cc1)NC(=O)[C@H](CC(C)C)NC(=O)[C@H](CO)NC(=O)[C@@H](N)Cc1ccc(O)cc1
Activity [1]: Non-Toxic
Activity [2]: Non-Toxic
Activity (4T1 [3]): Active
remaining at 12 h [4]: > 80%
Activity (4T1 [5]): 20%
Activity (Erythrocyte): Non-Toxic
Activity (4T1 [6]): Dose-dependent effect
Activity (4T1 [7]): 46.42%
Activity (4T1 [8]): 7.08%
Activity (4T1 [9]): 3.95%
Activity (4T1 [10]): 30%
Activity (4T1 [11]): 10%
Ratio (4T1 [12]): 4.5
inhibition (4T1 [13]): inactive
F-actin disruption (qualitative) (4T1 [14]): Active
inhibition (4T1 [15]): Active
inhibition (4T1 [16]): Active
Activity (4T1 [17]): Active
Activity (4T1 [18]): Active
Activity (4T1 [19]): Active
Activity (4T1 [20]): Active
Activity [21]: Non-Toxic
Activity [22]: Non-Toxic
Activity [23]: Non-Toxic
Activity [24]: Non-Toxic
residual activity [25]: 34%
